According to ChEMBL document CHEMBL1148827, “An investigation into the cytotoxicity and mode of action of some novel N-alkyl-substituted isatins” (J Med Chem, 2007):
pIC50: −log10 of the molar value. Active and inactive are the calls of the source. No cut-off for these calls is given here.

Experiments:
[1] = test system: U-937; assay: Cytotoxicity against human U937 cells by MTS assay after 24 hrs; type: functional, cell-based; details: U-937, 24 h
[2] = test system: Jurkat; assay: Cytotoxicity against human Jurkat cells by MTS assay after 24 hrs; type: functional, cell-based
[3] = test system: MCF7; assay: Cytotoxicity against human MCF7 cells by MTS assay after 24 hrs; type: functional, cell-based; details: MCF7, 24 h
[4] = test system: A-375; assay: Cytotoxicity against human A375 cells by MTS assay after 24 hrs; type: functional, cell-based; details: A-375, 24 h
[5] = test system: HCT-116; assay: Cytotoxicity against human HCT116 cells by MTS assay after 24 hrs; type: functional, cell-based; details: HCT-116, 24 h
[6] = test system: PC-3; assay: Cytotoxicity against human PC3 cells by MTS assay after 24 hrs; type: functional, cell-based; details: PC-3, 24 h
[7] = Cytotoxicity against human […] cells by MTS assay after 24 hrs; type: functional, cell-based
[8] = test system: U-937; assay: Effect on U937 cell morphology assessed as irregular membrane protrusions at 0.39 ug/ml after 24 hrs; type: functional, cell-based; details: Homo sapiens
Method in brief: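 U937 cells (1.0 × 10⁴) exposed to compounds at 0.39 µg/mL for 24 h, with DMSO vehicle as control. Examined by brightfield light microscopy at 1000× magnification.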

[9] = test system: U-937; assay: Cell cycle arrest in human U937 cells assessed as increase in S and sub G1 phase accumulation at 2 uM; type: functional, cell-based
Method in brief: (§1)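 U937 cells treated 4 h or 24 h against DMSO vehicle, with 0.5 µM vinblastine sulfate as reference. Cells (2.0 × 10⁴) fixed in ice-cold 70% ethanol at -20 °C for 30 min to overnight. Stained 30 min at 37 °C with 40 µg/mL PI plus 100 µg/mL RNase A in PBS pH 7.4. DNA content read by flow cytometry and cell-cycle phase proportions calculated.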

[10] = organism: Bos taurus; assay: Inhibition of bovine neuronal tubulin polymerization at 10 uM
Method in brief: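 Polymerization followed 1 h at 37 °C by fluorescence, ex 360 ± 10 nm / em 440 ± 10 nm. Duplicate wells.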

[11] = test system: U-937; assay: Cell cycle arrest in human U937 cells assessed as increase in S and sub G1 phase accumulation at 1 uM; type: functional, cell-based; method in brief: as §1
[12] = test system: Jurkat; assay: Activation of caspase in Jurkat cells after 5 hrs relative to staurosporine; type: cell-based; details: Homo sapiens
Method in brief: (§2)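 Cells exposed to test compound for 5 h at 37 °C; 2 µM staurosporine as positive control. Apo-ONE homogeneous caspase-3/7 reagent then added for 1 h at room temperature. Fluorescence read at excitation 485 nm, emission 520 nm. Values normalized to staurosporine. Means ± SE of one representative experiment run in triplicate.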

[13] = test system: U-937; assay: Effect on stability of microtubules in U937 cells assessed as alteration of microtubule organisation at 1.7 uM after 24 hrs; type: functional, cell-based; details: Homo sapiens
Method in brief: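 U937 cells (2.2 × 10⁵/mL) seeded, held 24 h, then exposed 24 h to 0.78 µg/mL (1.7 µM) compound. Controls: 2 µM vinblastine or 2.5% DMSO. […] Cells washed in PBS and imaged by confocal microscopy, excitation 488 nm, emission 500–540 nm.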

[14] = test system: U-937; assay: Activation of caspase in U937 cells after 5 hrs relative to staurosporine; type: cell-based; details: Homo sapiens; method in brief: as §2
[15] = biological target: Tubulin; assay: Displacement of [3H]colchicine from tubulin by scintillation proximity assay; type: protein-complex assay, Homo sapiens

SMILES | pIC50 [1] | pIC50 [2] | pIC50 [3] | pIC50 [4] | pIC50 [5] | pIC50 [7] | other results
COc1ccc(CN2C(=O)C(=O)c3cccc(Br)c32)cc1 | 4.75 | – | – | – | – | – | –
COCCN1C(=O)C(=O)c2cc(Br)cc(Br)c21 | 5.46 | 5.05 | 5.18 | – | – | – | –
O=C1C(=O)N(Cc2ccc(Br)cc2)c2c(Br)cc(Br)cc21 | 6.20 | 6.20 | 5.28 | 5.91 | 6.28 | 5.72 | pIC50 [6]: 5.46
O=C1C(=O)N(Cc2ccc(I)cc2)c2c(Br)cc(Br)cc21 | 5.64 | 6.24 | 5.37 | 5.62 | 5.47 | 5.53 | Activity [8]: Active; pIC50 [6]: 4.96
COc1ccc(CN2C(=O)C(=O)c3c(Br)cccc32)cc1 | < 4.44 | – | – | – | – | – | –
O=C1C(=O)N(Cc2ccccc2[N+](=O)[O-])c2c(Br)cc(Br)cc21 | 5.64 | – | 5.50 | – | – | – | –
Cc1ccc(CN2C(=O)C(=O)c3cc(Br)cc(Br)c32)cc1 | 6.31 | 6.31 | 4.96 | 5.70 | 5.91 | 5.72 | Activity [9]: Active; Activity [10]: Active; pIC50 [6]: 5.34; Activity [11]: Active
O=C1C(=O)N(C/C=C/c2ccccc2)c2c(Br)cc(Br)cc21 | 5.63 | 5.85 | 5.11 | – | – | – | Activity [10]: Active; Activity [8]: Active
O=C1C(=O)N(Cc2ccc(Cl)cc2)c2c(Br)cc(Br)cc21 | 6.01 | 6.30 | 5.41 | 5.77 | 5.74 | 5.56 | pIC50 [6]: 5.66
CC(C)CCN1C(=O)C(=O)c2cc(Br)cc(Br)c21 | 5.62 | 5.46 | 5.13 | – | – | – | Activity [8]: Active
CC[C@]1(O)C[C@@H]2CN(CCc3c([nH]c4ccccc34)[C@@](C(=O)OC)(c3cc4c(cc3OC)N(C)[C@H]3[C@@](O)(C(=O)OC)[C@H](OC(C)=O)[C@]5(CC)C=CCN6CC[C@]43[C@@H]65)C2)C1 [VINBLASTINE] | 5.16 | – | – | – | – | – | –
COc1ccc(CN2C(=O)C(=O)c3cc(Br)ccc32)cc1 | < 4.44 | – | – | – | – | – | –
COC(=O)c1ccc(CN2C(=O)C(=O)c3cc(Br)cc(Br)c32)cc1 | 5.92 | 5.92 | 5.04 | – | – | – | –
COc1ccc(CN2C(=O)C(=O)c3ccccc32)cc1 | < 4.33 | – | – | – | – | – | –
O=C1C(=O)N(Cc2ccc(-c3ccccc3)cc2)c2c(Br)cc(Br)cc21 | 6.12 | 6.13 | 5.31 | 5.92 | 6.08 | 5.69 | Activity [10]: Active; pIC50 [6]: 5.47
CC(C)(C)c1ccc(CN2C(=O)C(=O)c3cc(Br)cc(Br)c32)cc1 | 5.95 | 6.18 | 5.58 | 6.05 | 5.78 | 6.01 | Activity [8]: Active; pIC50 [6]: 5.51
O=C1C(=O)N(Cc2ccccc2)c2c(Br)cc(Br)cc21 | 5.94 | 5.94 | 5.15 | – | – | – | –
O=C(O)c1ccc(CN2C(=O)C(=O)c3cc(Br)cc(Br)c32)cc1 | < 4.85 | < 4.85 | < 4.85 | – | – | – | –
COc1ccc(CN2C(=O)C(=O)c3ccc(Br)cc32)cc1 | 4.47 | – | – | – | – | – | –
O=C1C(=O)N(Cc2ccc(C(F)(F)F)cc2)c2c(Br)cc(Br)cc21 | 6.10 | 6.16 | 5.15 | 5.90 | 6.08 | 6.27 | Activity [9]: Active; Activity [10]: Active; pIC50 [6]: 5.93; Activity [12]: Active; Activity [11]: Active; Activity [13]: Active; Activity [14]: Active
C=CCN1C(=O)C(=O)c2cc(Br)cc(Br)c21 | 5.18 | – | – | – | – | – | –
O=C1C(=O)N(Cc2ccc([N+](=O)[O-])cc2)c2c(Br)cc(Br)cc21 | 6.05 | 6.05 | 5.36 | 5.60 | 5.57 | 5.56 | –
O=C1C(=O)N(Cc2ccc(C(F)(F)F)cc2)c2cc(Br)ccc21 | 5.28 | 5.28 | – | – | – | – | –
COc1cc(-c2ccc3c(c2)NC(=O)/C3=C\c2ccc[nH]2)ccc1O | – | – | – | – | – | – | pIC50 [15]: 6.89
COc1cccc(CN2C(=O)C(=O)c3cc(Br)cc(Br)c32)c1 | 5.75 | 5.70 | 5.63 | – | – | – | –
